Measurements as given in ChEMBL document CHEMBL4513216, “Probing the Open Global Health Chemical Diversity Library for Multistage-Active Starting Points for Next-Generation Antimalarials” (ACS Infect Dis, 2020).

Test: Toxicity liver stage against HepG2, at 10uM
Type: cell-based
Design: test concentration 10 uM, cell line HepG2-A16-CD81EGFP
Conditions: human, HepG2-A16-CD81EGFP cells; read-out: INHIBITION
Outline: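 Uninfected HepG2-A16-CD81EGFP cells, 3 × 10^3 per well, 1536-well, plated on prespotted compound at 10 μM final, parasite-free screening media added to match infected plates; puromycin 10 μM positive, DMSO 0.5% negative; run in parallel with 48 h PbLuc assay at 37 °C, 5% CO2; viability by CellTiter-Glo luminescence, normalized to controls.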
In the case of `CCn1cc(S(=O)(=O)NC2CCCN(CC3CCCCC3)C2)cn1` (stereo not given), the cytotoxicity at 10 µM is reported as -7.25%.
For `COc1ccc(N2CCOCC3(CCCN(c4cnccn4)C3)C2)cc1` (stereo not given), the cytotoxicity at 10 µM was 4.29%.
Work on `Cc1ccc(C)c2c(C)c(C(=O)NCCC(=O)N3CCOCC3)oc12` yielded a cytotoxicity at 10 µM of 1.04%.
Compound `O=C(c1ccnnc1)N1C[C@@H]2OCCN(CCN3CCCC3)[C@@H]2C1` has a cytotoxicity at 10 µM of 4.22%.
`O=C(O)[C@H]1C[C@@H](C(=O)NCc2ccncc2)CN(Cc2ccccc2)C1` showed a cytotoxicity at 10 µM of -138%.
Work on `COCCC(=O)N1CCCC(CCC(=O)Nc2ccc(Cl)cc2)C1` (stereo not given) yielded a cytotoxicity at 10 µM of 6.48%.
Work on `O=C1NCC2(CCCN(CCc3ccccc3)C2)Oc2ccccc21` (stereo not given) yielded a cytotoxicity at 10 µM of 2.93%.
Work on `CNC(=O)C1(CCCc2ccncc2)CCCN1` (stereo not given) yielded a cytotoxicity at 10 µM of -6.46%.
For `Cc1noc(CN2CCN(CCS(C)(=O)=O)CC2)n1`, the cytotoxicity at 10 µM was -10.1%.
Work on `CCNC(=O)[C@@H]1C[C@@H](NC(=O)CSC)CN1Cc1ccncc1` yielded a cytotoxicity at 10 µM of -1.87%.
In the case of `Cc1c(C2CCCN(C(=O)c3ccncc3)C2)n2c(nc1=O)CCC2` (stereo not given), the cytotoxicity at 10 µM is reported as -21.8%.
Compound `CCC1c2ccsc2CCN1C(=O)NCc1cccnc1N(C)C` (stereo not given) has a cytotoxicity at 10 µM of -17.4%.
For `COCCN1C(=O)CCC12CCCN(C(=O)CC1CC1)CC2` (stereo not given), the cytotoxicity at 10 µM was 0.346%.
In the case of `Cc1ccc(O)c(C(=O)N2CCCC(NC(=O)C(C)C)C2)c1` (stereo not given), the cytotoxicity at 10 µM is reported as -0.988%.
Work on `O=C(NCC(O)c1ccc(Cl)s1)c1ccoc1` (stereo not given) yielded a cytotoxicity at 10 µM of -3.36%.
`CN(Cc1ccco1)C1CCC12CCN(C(=O)N1CCCC1)CC2` (stereo not given) showed a cytotoxicity at 10 µM of -1.54%.
Work on `CN(C)c1nc(CNC(=O)NC2COc3ccccc32)cs1` (stereo not given) yielded a cytotoxicity at 10 µM of -3.38%.
With `COc1ccc(NC(=O)N2CCN(CCSc3ccccc3)CC2)cc1` the cytotoxicity at 10 µM was 6.13%.
`COc1coc(C(=O)Nc2nc(-c3ccncc3)cs2)cc1=O` gave a cytotoxicity at 10 µM of -7.97%.
`CCn1cc(CN2CCCN(C(=O)CCc3ccccc3)CC2)cn1` showed a cytotoxicity at 10 µM of -7.9%.
For `CCN(CC)CC(=O)N1CCN(CCCc2ccncc2)CC1`, the cytotoxicity at 10 µM was -60.5%.
In the case of `CS(=O)(=O)CCCC(=O)N1CCN(CC2CC2)c2ccccc21`, the cytotoxicity at 10 µM is reported as -3.2%.
`Cn1ncnc1CNC1CCc2cc(Cl)ccc21` (stereo not given) gave a cytotoxicity at 10 µM of 9.57%.
Work on `CC(C(=O)NC1(C#N)CCCCC1)N1CCc2c(ncn2C)C1` (stereo not given) yielded a cytotoxicity at 10 µM of 7.04%.
`COCCOCC1CCN(C(=O)c2ccc3[nH]cnc3c2)C1` (stereo not given) showed a cytotoxicity at 10 µM of -5.73%.
`Cn1cc(CCNC(=O)N2CCCC(c3nncn3C)C2)cn1` (stereo not given) gave a cytotoxicity at 10 µM of -4.41%.
Compound `COc1cc(C)nc(N2CCN(C(=O)CCc3cccs3)CC2)n1` has a cytotoxicity at 10 µM of 5.77%.
For `O=C(NCc1ccco1)c1[nH]nc2c1CS(=O)(=O)CC2`, the cytotoxicity at 10 µM was 14.8%.
Work on `Cn1cc(N2CCC3(CCCN(C(=O)c4ccnn4C)C3)C2=O)cn1` (stereo not given) yielded a cytotoxicity at 10 µM of -1.55%.
`O=C1CO[C@@H]2CN(Cc3ccsc3)C[C@H]2N1Cc1ccncc1` showed a cytotoxicity at 10 µM of -73%.
Compound `Cc1ccc(CN2CCCC3(COCCN(Cc4c[nH]nn4)C3)C2)s1` (stereo not given) has a cytotoxicity at 10 µM of -1.31%.
`Cc1noc(C)c1CN1CCn2c(COC(C)C)nnc2C1` showed a cytotoxicity at 10 µM of -113%.
With `CC(C1CCN(Cc2cnc(-c3cccs3)nc2)CC1)N(C)C` (stereo not given) the cytotoxicity at 10 µM was -11.3%.
In the case of `Cn1cnnc1SCC(=O)NC1CC(=O)N(CCc2ccccc2)C1` (stereo not given), the cytotoxicity at 10 µM is reported as 3.03%.
`c1cnc(N2CCO[C@H]3CN(CC4CCCC4)C[C@H]32)cn1` showed a cytotoxicity at 10 µM of -101%.
`Cc1nc(C#N)c(N2CCC(c3nc(-c4ccccc4)no3)CC2)o1` gave a cytotoxicity at 10 µM of -7.41%.
With `Cc1n[nH]c(C)c1-c1cnc(CC2CCN(C)C2)cn1` (stereo not given) the cytotoxicity at 10 µM was -2.11%.
`CC(=O)NCCC1CCCCN1S(=O)(=O)c1cccc(C#N)c1` (stereo not given) showed a cytotoxicity at 10 µM of -10.8%.
`CCOCC(=O)N1CCC(Oc2ccc(C(F)(F)F)cn2)CC1` showed a cytotoxicity at 10 µM of 11.7%.
`c1cc(COC[C@]23COC[C@H]2CN(Cc2ccsc2)C3)ccn1` showed a cytotoxicity at 10 µM of -90.9%.
In the case of `CCCn1nccc1-c1nccnc1CC1CCN(C(C)=O)C1` (stereo not given), the cytotoxicity at 10 µM is reported as 1.34%.
`Cc1nccn1CCCN1CCC2(CCC(=O)N(CC3CC3)C2)CC1` gave a cytotoxicity at 10 µM of 3.12%.
Compound `CCNc1cc2c(nn1)CCN(C(=O)c1ccc(NC3CC3)nc1)C2` has a cytotoxicity at 10 µM of -12.3%.
`COCC(C)Nc1ccc(-c2nc(Cc3ccc(F)cc3)no2)cn1` (stereo not given) showed a cytotoxicity at 10 µM of 7.22%.
Work on `Cc1oc(-c2ccc(Cl)cc2)nc1C(=O)NC1=NCCS1` yielded a cytotoxicity at 10 µM of 4.65%.
